Experimental data published in the EternaBench riboswitch data.

Tested on: MS2 coat protein
Assay: apparent Kd, MS2 coat protein; higher = weaker binding; RNA-MaP array; FMN 200 µM where present
Outline: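 Green signal from SNAP-549-labelled MS2 coat protein was normalised to red-channel RNA signal and to the median Fmax of control clusters. The protein was titrated from 0.7 or 1.5 nM, doubling to 3 µM, without and then with constant ligand, over designs transcribed by stalled E. coli RNA polymerase on Illumina sequencing-chip clusters, in 100 mM Tris-HCl pH 7.5, 80 mM KCl, 4 mM MgCl2, BSA, DTT, yeast tRNA and Tween-20. The apparent Kd is the median of filtered per-cluster binding-curve fits.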

[1] = designed as: OFF switch for flavin mononucleotide, no ligand
[2] = ligand present: flavin mononucleotide, designed as: OFF switch for flavin mononucleotide
[3] = designed as: ON switch for flavin mononucleotide, no ligand
[4] = ligand present: flavin mononucleotide, designed as: ON switch for flavin mononucleotide

| Sequence | apparent Kd [1] [µM] | apparent Kd [2] [µM] | apparent Kd [3] [µM] | apparent Kd [4] [µM] |
| --- | --- | --- | --- | --- |
| AUCAACCAGGCAGGAUAUCAAUGUGGCCUCAUCGUACACCCUCGCAACAUGAGGAUCACCCAUGUUGAGAAGGGCCAAUUGAGA | 0.00852 | 0.00899 | – | – |
| AUCACAGCCACAGGAUAUCCACAUGAGGAUCACCCAUGUUACCGAAGGGUAGGAGAAGGGUGGCGCUCGUUGCGGACGAUGAAU | – | – | 0.121 | 0.0151 |
| AUCAGAUCGUCAGGAUAUACGUCACUGCGUCAGCAGUGUGGUAAGAUCACAUGAGGAUCACCCAUGUAGAAGGGACGAGCUGAU | 0.0139 | 0.296 | – | – |
| AUCAGCACGUGAGGAUAUGCGUCACUGCGAAAGCAGUGCGGUAAGAUCACAUGAGGAUCACCCAUGUAGAAGGCACGAGCUGAU | 0.0208 | 0.054 | – | – |
| AUCAGCUCCUCAGGAUAUACAUCACUGCUUCGGCAGUGUAUUAAGAUCACAUGAGGAUCACCCAUGUAGAAGGGAGGAGCUGAU | 0.0295 | 0.336 | – | – |
| AUCAGCUCGUCAGGAUAUACAUCACUGCUUCGGCAGUGUAUCAUAACAACAUGAGGAUCACCCAUGUAGAAGGGACGAGCUGAU | 0.0238 | 0.0347 | – | – |
| AUCAGCUCGUCAGGAUAUACGUCACAGCGUCAGCAGUGUGGUAAGAUCACAUGAGGAUCACCCAUGUAGAAGGGACGAGCUGAU | 0.0168 | 0.223 | – | – |
| AUCAGCUCGUCAGGAUAUACGUCACUGCGUCAGCAGUGAGGUAAGAUCACAUGAGGAUCACCCAUGUAGAAGGGACGAGCUGAU | 0.00609 | 0.0132 | – | – |
| AUCAGCUCGUCAGGAUAUACGUCACUGCGUCAGCAGUGUGAUAAGAUCACAUGAGGAUCACCCAUGUAGAAGGGACGAGCUGAU | 0.00848 | 0.0723 | – | – |
| AUCAGCUCGUCAGGAUAUACGUCACUGCGUCAGCAGUGUGCUAAGAUCACAUGAGGAUCACCCAUGUAGAAGGGACGAGCUGAU | 0.00583 | 0.0221 | – | – |
| AUCAGCUCGUCAGGAUAUACGUCACUGCGUCAGCAGUGUGGUAAGAUCACAUGAGGAUCACCCAUGUAGAAGGGACAAGCUGAU | 0.0131 | 0.27 | – | – |
| AUCAGCUCGUCAGGAUAUACGUCACUGCGUCAGCAGUGUGGUAAGAUCACAUGAGGAUCACCCAUGUAGAAGGGACGAGCAGAU | 0.0137 | 0.262 | – | – |
| AUCAGCUCGUCAGGAUAUACGUCACUGCGUCAGCAGUGUGGUAAGAUCACAUGAGGAUCACCCAUGUAGAAGGGUCGAGCUGAU | 0.0177 | 0.349 | – | – |
| AUCAGCUCGUCAGGAUAUACGUCACUGCGUCAGGAGUGUGGUAAGAUCACAUGAGGAUCACCCAUGUAGAAGGGACGAGCUGAU | 0.0166 | 0.298 | – | – |
| AUCAGCUCGUCAGGAUAUACGUCACUGCUUCGGCAGUGUGGUAAGAUAACAUGAGGAUCACCCAUGUAGAAGGGACGAGCUGAU | 0.0063 | 0.0121 | – | – |
| AUCAGCUCGUCAGGAUAUACGUCCUGGUAAGAUCACAUGAGGAUCACCCAUGUAGAAGGGACGAGCUGAUAAGCACGAAAGUGC | 0.0186 | 0.0816 | – | – |
| AUCAGCUCGUCAGGAUAUACUUCACUGCGUCAGCAGUGUGGUAAGAUCACAUGAGGAUCACCCAUGUAGAAGGGACGAGCUGAU | 0.006 | 0.00871 | – | – |
| AUCAGCUCGUCAGGAUAUAUAUCACUGCUUCGGCAGUGUAUUAAGAUCACAUGAGGAUCACCCAUGUAGAAGGGACGAGCUGAU | 0.0168 | 0.0202 | – | – |
| AUCAGCUCGUCAGGAUAUAUGUCACUGCUUCGGCAGUGUGGUAAGAUCACAUGAGGAUCACCCAUGUAGAAGGGACGAGCUGAU | 0.0297 | 0.078 | – | – |
| AUCAGCUCGUCAGGAUAUGCGUCACUGCUUCGGCAGUGUGGUAAGAUCACAUGAGGAUCACCCAUGUAGAAGGGACGAGCUGAU | 0.00991 | 0.0752 | – | – |
| AUCAGCUCGUGAGGAUAUGCGUCACUGCGUCAGCAGUGUGGUAAGAUCACAUGAGGAUCACCCAUGUAGAAGGCACGAGCUGAU | 0.034 | 0.455 | – | – |
| AUCAGCUUGACAGGAUAUGCAUGUCAGCGAAAGCUGACAAUCUUAAUAACAUGAGGAUCACCCAUGUAGAAGGGUCGAGCUGAU | 0.0171 | 0.0203 | – | – |
| AUCAUACAUGAGGAUCACCCAUGUUCCGGCAGGUCAGGAUAUAAAUCGAAUGAGUUCUAGUUAGAAGGGACAUCUA | – | – | 0.0493 | 0.0392 |
| AUCAUGUAAGGAUAUGACUACAUAAAAAAAAAAAAAUGUAGUCAGAAGGUACAUGAGGAUCACCCAUGUACAAA | 0.0222 | 0.0237 | – | – |
| AUCAUGUUAGGAUAUACAAGAAAAGAAAAGAAAGAAAAGAAGUAGAAGGAACAUGAGGAUCACCCAUGUAAGAA | 0.0273 | 0.0454 | – | – |
| AUCCGACAUGUAGGAUAUGCGUGGCGAAGCUAUGCAGAAGGACAUGAGGAUCACCCAUGUUUUACCGUCUGCGUACAGACGGUG | 0.286 | 0.24 | – | – |
| AUCGGGUCAGGAUAUUGUUAGUUUAGUUGUUUGUAUUAGUUCGAGAAGGGACAUGAGGAUCACCCAUGUGGUAA | 0.0584 | 0.0732 | – | – |
| AUCGUGAGAGGAUAUACAUGAGGAUCACCCAUGUUUCGAACACCAUGCGGUCAUUUGCGUAGAAGGCUCGUGCG | 0.0291 | 0.0871 | – | – |

| Sequence | apparent Kd [1] [µM] | apparent Kd [2] [µM] | apparent Kd [3] [µM] | apparent Kd [4] [µM] |
| --- | --- | --- | --- | --- |
| AUCUAAGAAUUAAUUGUGACAGUGAGAAGGCUAUAGUUUGUGACCGACAUGAGGAUCACCCAUGUAGAGGAUAUCACUAGCUAC | 0.0399 | 0.253 | – | – |
| AUGAAAGUAACGCAGGAUAUCCAGGAUACAACAUGAGGAUCACCCAUGUACAUACGAACGUAUAAGGAGAAGGGUGGAUGAUCUUC | – | – | 0.173 | 0.342 |
| AUGAAGUCAGGAUAUCGUUAAUUUAGUUGUUUGUAUUAGUUCGAGAAGGGACAUGAGGAUCACCCAUGUAAGUA | 0.0317 | 0.0385 | – | – |
| AUGAGAAAAGCAGGAUAUCUAUUGGCUCAGAAACAUGAGGAUCACCCAUGUAGAGAAGGGCUAAGACCGACUCUUCGGAGUUGA | 0.00568 | 0.00651 | – | – |
| AUGCCAGAAGGAUAUACAUGAGGAUCACCCAUGUCAUGUUUGAUUCGCCCGCAGGGCUGUAGAAGGUCUGGCAU | 0.0652 | 0.543 | – | – |
| AUGCCCUGAGGAUAUCUCAUCCCGCACAUGAGGAUCACCCAUGUUCUCCUCCGGGCUCCGAGAGAAGGCAGGCCCA | 0.0556 | 0.0872 | – | – |
| AUGCGUCGAGAGGAUAUUUGCGAGGUGACCAGCAAAGAAGGUUCGACAUGAGGAUCACCCAUGUCCAGCAUUUG | 0.0342 | 0.0728 | – | – |
| AUGCUAUACGAAGGAUAUGGUUACAUGAGGAUCACCCAUGUAAUUUUUGUGAUCUUGUUUAAGUUCCAGAAGGUCGUAUAGCUA | 0.0422 | 0.156 | – | – |
| AUGCUAUUAGGAUAUACAUGAGGAUCACCCAUGUCGCUCGAUCGACGGCUAAGACUAUGUAGAAGGGAUUACGU | 0.0957 | 0.0944 | – | – |
| AUGCUUAUCGAAGGAUAUGGUUACAUGAGGAUCACCCAUGUUAUGAUUGGUUACUUGUUUAGUUUCCAGAAGGUCGAUUAGUUA | 0.0588 | 0.225 | – | – |
| AUGCUUCACACAGGAUAUUACAUGAGGAUCACCCAUGUUGGGCGGUAGCUCGAAAGAGCUACCGGUAAGAAGGGUGUGAAGCAU | 0.0304 | 0.0592 | – | – |
| AUGCUUUAUGUAGGAUAUACAUACGGUACGUAUGUAGAAGGACAUGAGGAUCACCCAUGUAAAUUAUUAUUAAAUAUCAUACAU | 0.00856 | 0.0123 | – | – |
| AUGGAACAUGAGGAUCACCCAUGUGAGGAUAUGUGAGAAGGAUUUGAGAUGGAGAGGGACAGAAGGCACUAGGA | 0.0544 | 0.0379 | – | – |
| AUGGAUGUCACAGGAUAUGCUAUGGAUACCAUAGCAGAAGGGUGAUCCAUCCUAUGUAAAUACAUGAGGAUCACCCAUGUAUCC | – | – | 0.112 | 0.0736 |
| AUGGCUAAUGAGAAGGUGUAUAUAAAUUAUAUACAAGGAUAUCGGUCAAGCAUGAAAACAUGAGGAUCACCCAUGUAAAGCCAU | – | – | 0.00937 | 0.00757 |
| AUGGGACAUGAGGAUCACCCAUGUCCGGUAUAUCGAGGAUAUGGGAUGCUCUUAAUGUAACCAGAAGGCGAUAAAA | – | – | 0.0166 | 0.0189 |
| AUGGUUGUCGAGGAUAUGCACCGGCUCGCUGACGCAGAAGGCGACACAUGAGGAUCACCCAUGUCGGUUCGCGU | 0.0224 | 0.0514 | – | – |
| AUGUACCGGUGAGGAUAUUUUUAAUAGAGCUUUAUGAUAUACAUGAGGAUCACCCAUGUUACGUUAAAGAAGGCAUCGGAUUAA | 0.021 | 0.0159 | – | – |
| AUGUAGGAAGGAUAUAUAUGGAGCAUGCGUCUCUGAACAUUACAUGAGGAUCACCCAUGUAGAAGGUCCGCGGA | 0.0241 | 0.0331 | – | – |
| AUGUUAGGGAGAGGAUAUUGACAUGAGGAUCACCCAUGUAUUUGGGAGUGUUUACUGAAUUCUUACGAGAAGGCUUACGAAAUU | 0.396 | 0.242 | – | – |
| AUGUUGUCAGGAUAUCGUUAAUUUAGUUGUUUGUAUUAGUUCGAGAAGGGACAUGAGGAUCACCCAUGUUUGUA | 0.032 | 0.044 | – | – |
| AUUAAUUAAUUAAUACAUGAGGAUCACCCAUGUAAUAAGAUCUAGGAUAUCAGCUCGUUUAGAGCUGAGAAGGAGAUCACAUGU | – | – | 0.0426 | 0.0372 |
| AUUACAAUUGUAUACAUGAGGAUCACCCAUGUCAAAAGUCAUGAGGAUAUGGUAUUGUAGUUAUUCCAGAAGGCAUAAAGCUAA | – | – | 0.0292 | 0.0164 |
| AUUAGCUGAGGAUAUGCAGCUUUGUUCGUCGAGUGAAAAGAACAUGAGGAUCACCCAUGUAGAAGGCAGUUGAC | 0.0174 | 0.0181 | – | – |
| AUUAUACAUGAGGAUCACCCAUGUAAUUAAUUAAUUAAGAUCAAGGAUAUCAGCUCGAUUAGAGCUGAGAAGGUGAUCACAUGU | – | – | 0.402 | 0.292 |
| AUUAUAUAGACAGGAUAUUGAUUAUUAUUUUAACAUGAGGAUCACCCAUGUAGCCUUAUGUAUAACAAGAAGGGUCAUUUAUUA | 0.151 | 0.19 | – | – |
| AUUAUAUAGUAAGGAUAUUGAUUAUUAUUUUAACAUGAGGAUCACCCAUGUAGCCUUAUGUAUAACAAGAAGGUACAUUUAUUA | 0.0562 | 0.0584 | – | – |
